The target of data set [1] is Phosphatidylinositol 4-phosphate 5-kinase type-1 gamma (Homo sapiens) (UniProt O60331). The data set is described as follows: Inhibition of human full length PIP5K1C (M1 to H562 residues) expressed in bacterial expression system assessed as residual activity at 10 uM by kinome scan method relative to control. In outline:
(§1)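 KINOMEscan binding assay, test compound at 10 μM against a 52-kinase panel. % Ctrl = (compound signal − positive control signal)/(negative control signal − positive control signal) × 100, with DMSO as negative control (100%) and a positive control (0%).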

In data set [2] the target is Phosphatidylinositol 4,5-bisphosphate 3-kinase catalytic subunit beta isoform (Homo sapiens, UniProt P42338). Kind of data set: Inhibition of human partial length PIK3CB (P118 to S1070 residues) expressed in mammalian expression system assessed as residual activity at 10 uM by kinome scan method relative to control. In outline:
(§2)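 KINOMEscan competitive binding screen at 10 μM test compound against a 52-kinase panel. Output is % Ctrl = (test signal − positive control signal)/(negative control signal − positive control signal) × 100. DMSO is the negative control (100%) and the positive control is set to 0%.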

The target of data set [3] is Serine/threonine-protein kinase Nek10 (Homo sapiens) (UniProt Q6ZWH5). Kind of data set: Inhibition of human partial length NEK10 (L488 to R809 residues) expressed in mammalian expression system assessed as residual activity at 10 uM by kinome scan method relative to control. In outline:
as §1

In data set [4] the target is Phosphatidylinositol 3-kinase catalytic subunit type 3 (Homo sapiens) (UniProt Q8NEB9). The data set is described as follows: Inhibition of human partial length VPS34 (S282 to H879 residues) expressed in mammalian expression system assessed as residual activity at 10 uM by kinome scan method relative to control. Summed up:
as §2

Data set [5] deals with T1, Serine/threonine-protein kinase mTOR (Homo sapiens, UniProt P42345). Kind of data set: Inhibition of mTOR in human U87MG cells assessed as suppression of phosphorylation of S6 ribosomal at Ser235/236 residues at 25 nM after 3 hrs by Western blot analysis. The class given is cell-based. The settings on record: U87. In outline:
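U87MG cells were seeded at 1×10^6 per well and held overnight at 37 °C, 5% CO2. They were then exposed to a range of inhibitor concentrations for 3 h at 37 °C. Phospho-Akt (Ser473, Thr308), phospho-S6 (Ser235/236) and phospho-4E-BP1 (Thr37/46) were measured by Western blot with GAPDH as loading control. Bands were quantified as mean ± SD of 3 biological replicates against untreated cells.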

Data set [6] concerns the target Activin receptor type-2A (Homo sapiens) (UniProt P27037). Kind of data set: Inhibition of human partial length ACVR2A (V171 to T499 residues) expressed in bacterial system assessed as residual activity at 10 uM by kinome scan method relative to control. In outline:
as §1

Data set [7] has as its target Phosphatidylinositol 4,5-bisphosphate 3-kinase catalytic subunit alpha isoform (Homo sapiens, UniProt P42336). The data set is described as follows: Inhibition of human partial length PIK3CA (R108 to N1068 residues) expressed in mammalian expression system assessed as residual activity at 10 uM by kinome scan method relative to control. Summed up: as §2
For a further data set, the system named is U87. Kind of data set: Inhibition of PI3K in human U87MG cells assessed as suppression of phosphorylation of AKT at Thr308 residue at 25 nM after 3 hrs by Western blot analysis. Type of data set: cell-based. In outline: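 U87MG cells seeded at 1×10^6 per well, incubated overnight at 37 °C, 5% CO₂, then treated at various concentrations for 3 h at 37 °C. Western blot for phospho-Akt (Ser473, Thr308), phospho-S6 (Ser235/236) and phospho-4E-BP1 (Thr37/46), with GAPDH as internal control. Bands quantified as mean ± SD, n = 3 biological replicates, versus untreated cells.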

A further data set has as its system PC-3. The data set is described as follows: Growth inhibition of human PC3 cells after 72 hrs by sulforhodamine B assay. Type of data set: functional. For orientation: In SRB staining, fixed cells bind dye roughly in proportion to their protein.
Data set [8] has as its target Serine/threonine-protein kinase PRP4 homolog (Homo sapiens) (UniProt Q13523). Kind of data set: Inhibition of human partial length PRP4 (D657 to I1007 residues) expressed in bacterial expression system assessed as residual activity at 10 uM by kinome scan method relative to control. In outline:
as §2

The target of data set [9] is Serine/threonine-protein kinase TNNI3K (Homo sapiens) (UniProt Q59H18). The data set is described as follows: Inhibition of human full length TNNI3K (M1 to S835 residues) expressed in bacterial expression system assessed as residual activity at 10 uM by kinome scan method relative to control. Summed up:
as §1

In data set [10] the target is Dual specificity mitogen-activated protein kinase kinase 7 (Homo sapiens) (UniProt O14733). The data set is described as follows: Inhibition of human full length MKK7 (M1 to R419 residues) expressed in mammalian expression system assessed as residual activity at 10 uM by kinome scan method relative to control. In outline:
as §1

The target in data set [11] is Cyclin-dependent kinase 18 (Homo sapiens) (UniProt Q07002). The data set is described as follows: Inhibition of human full length PCTK3 (M3 to F474 residues) expressed in bacterial expression system assessed as residual activity at 10 uM by kinome scan method relative to control. In outline: as §1
Cyclin-dependent kinase 18 (Homo sapiens), sequence (Q07002 whole entry, the tested form may be a part): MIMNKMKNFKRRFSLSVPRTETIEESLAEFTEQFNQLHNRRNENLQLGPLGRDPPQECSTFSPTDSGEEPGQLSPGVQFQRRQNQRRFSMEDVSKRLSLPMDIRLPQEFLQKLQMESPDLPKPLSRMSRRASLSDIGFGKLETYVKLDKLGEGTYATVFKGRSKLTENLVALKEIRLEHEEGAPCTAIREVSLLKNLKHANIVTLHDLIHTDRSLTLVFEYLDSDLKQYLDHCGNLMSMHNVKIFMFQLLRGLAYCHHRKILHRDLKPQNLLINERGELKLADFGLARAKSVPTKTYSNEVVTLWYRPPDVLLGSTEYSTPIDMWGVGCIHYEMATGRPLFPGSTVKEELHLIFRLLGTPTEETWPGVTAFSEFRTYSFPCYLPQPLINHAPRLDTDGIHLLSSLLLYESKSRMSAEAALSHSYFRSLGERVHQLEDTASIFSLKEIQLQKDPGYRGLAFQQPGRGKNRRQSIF
For data set [12], the target named is Cyclin-dependent kinase-like 5 (Homo sapiens) (UniProt O76039). Kind of data set: Inhibition of human partial length CDKL5 (M1 to S337 residues) expressed in mammalian expression system assessed as residual activity at 10 uM by kinome scan method relative to control. Summed up: as §1
Cyclin-dependent kinase-like 5 (Homo sapiens), sequence (O76039 whole entry, the tested form may be a part, canonical isoform): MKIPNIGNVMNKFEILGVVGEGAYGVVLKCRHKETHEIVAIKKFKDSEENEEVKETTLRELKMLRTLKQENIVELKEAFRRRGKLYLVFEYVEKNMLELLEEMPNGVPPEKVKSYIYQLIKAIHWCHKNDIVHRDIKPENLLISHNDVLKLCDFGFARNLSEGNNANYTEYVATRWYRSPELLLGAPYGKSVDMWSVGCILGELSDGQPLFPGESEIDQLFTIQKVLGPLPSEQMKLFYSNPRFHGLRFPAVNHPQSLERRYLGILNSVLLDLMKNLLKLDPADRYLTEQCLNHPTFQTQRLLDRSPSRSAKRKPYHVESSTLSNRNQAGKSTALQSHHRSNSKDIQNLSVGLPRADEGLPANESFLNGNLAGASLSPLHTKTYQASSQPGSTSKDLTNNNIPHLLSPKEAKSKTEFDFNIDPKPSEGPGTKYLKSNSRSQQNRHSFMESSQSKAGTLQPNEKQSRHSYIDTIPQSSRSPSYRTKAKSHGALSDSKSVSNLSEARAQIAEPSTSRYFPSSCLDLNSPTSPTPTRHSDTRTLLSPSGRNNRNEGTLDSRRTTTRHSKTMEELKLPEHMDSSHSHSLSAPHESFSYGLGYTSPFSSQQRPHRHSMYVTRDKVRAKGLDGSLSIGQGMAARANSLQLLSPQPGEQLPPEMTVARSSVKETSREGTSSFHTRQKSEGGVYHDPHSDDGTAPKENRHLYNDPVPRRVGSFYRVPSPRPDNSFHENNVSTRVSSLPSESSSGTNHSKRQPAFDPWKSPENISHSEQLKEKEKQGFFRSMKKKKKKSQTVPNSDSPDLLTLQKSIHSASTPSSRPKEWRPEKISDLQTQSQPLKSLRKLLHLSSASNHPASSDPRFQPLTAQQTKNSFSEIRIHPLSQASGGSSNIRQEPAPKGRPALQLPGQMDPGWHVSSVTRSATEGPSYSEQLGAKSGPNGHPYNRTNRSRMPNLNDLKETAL
For data set [13], the target named is Phosphatidylinositol 4,5-bisphosphate 3-kinase catalytic subunit delta isoform (Homo sapiens) (UniProt O00329). Kind of data set: Inhibition of human partial length PIK3CD (R108 to Q1044 residues) expressed in mammalian expression system assessed as residual activity at 10 uM by kinome scan method relative to control. In outline:
as §2

Data set [14] can be described thus: AUC(0 to t) in Sprague-Dawley rat at 5 mg/kg, po. The class given is ADME, organism-based. Also noted: dose 5 mg/kg. The settings on record: in vivo. In outline:
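Male Sprague-Dawley rats (n = 3) given a single oral gavage of 5 mg/kg as a homogeneous opaque suspension in 0.5% methylcellulose; plasma concentration-time curves used to derive mean PK parameters.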

For data set [15], the target named is T1, Serine/threonine-protein kinase mTOR. Kind of data set: Inhibition of human partial length mTOR (L1382 to W2549 residues) expressed in mammalian expression system assessed as residual activity at 10 uM by kinome scan method relative to control. Summed up:
as §2

Data set [16] deals with Phosphatidylinositol 4-phosphate 5-kinase type-1 alpha (Homo sapiens) (UniProt Q99755). Kind of data set: Inhibition of human full length PIP5K1A (M1 to H562 residues) expressed in bacterial expression system assessed as residual activity at 10 uM by kinome scan method relative to control. In outline:
as §1

In data set [17] the target is Mitogen-activated protein kinase kinase kinase 4 (Homo sapiens) (UniProt Q9Y6R4). The data set is described as follows: Inhibition of human partial length MAP3K4 (G1319 to E1608 residues) expressed in bacterial expression system assessed as residual activity at 10 uM by kinome scan method relative to control. Summed up:
as §1

Data set [18] has as its target Phosphatidylinositol 5-phosphate 4-kinase type-2 beta (Homo sapiens) (UniProt P78356). Kind of data set: Inhibition of human full length PIP5K2B (M1 to T416 residues) expressed in bacterial expression system assessed as residual activity at 10 uM by kinome scan method relative to control. Summed up: as §1
In data set [19] the target is Phosphatidylinositol 4,5-bisphosphate 3-kinase catalytic subunit delta isoform (Homo sapiens, UniProt O00329). The data set is described as follows: Inhibition of PI3Kdelta (unknown origin) using PIP2 as substrate measured after 1 hr by ADP-glo assay.

The source made the active and inactive calls. The calls are words filed in the database; no cut-off is given here.

Mitogen-activated protein kinase kinase kinase 4 (Homo sapiens), sequence (Q9Y6R4 whole entry, the tested form may be a part): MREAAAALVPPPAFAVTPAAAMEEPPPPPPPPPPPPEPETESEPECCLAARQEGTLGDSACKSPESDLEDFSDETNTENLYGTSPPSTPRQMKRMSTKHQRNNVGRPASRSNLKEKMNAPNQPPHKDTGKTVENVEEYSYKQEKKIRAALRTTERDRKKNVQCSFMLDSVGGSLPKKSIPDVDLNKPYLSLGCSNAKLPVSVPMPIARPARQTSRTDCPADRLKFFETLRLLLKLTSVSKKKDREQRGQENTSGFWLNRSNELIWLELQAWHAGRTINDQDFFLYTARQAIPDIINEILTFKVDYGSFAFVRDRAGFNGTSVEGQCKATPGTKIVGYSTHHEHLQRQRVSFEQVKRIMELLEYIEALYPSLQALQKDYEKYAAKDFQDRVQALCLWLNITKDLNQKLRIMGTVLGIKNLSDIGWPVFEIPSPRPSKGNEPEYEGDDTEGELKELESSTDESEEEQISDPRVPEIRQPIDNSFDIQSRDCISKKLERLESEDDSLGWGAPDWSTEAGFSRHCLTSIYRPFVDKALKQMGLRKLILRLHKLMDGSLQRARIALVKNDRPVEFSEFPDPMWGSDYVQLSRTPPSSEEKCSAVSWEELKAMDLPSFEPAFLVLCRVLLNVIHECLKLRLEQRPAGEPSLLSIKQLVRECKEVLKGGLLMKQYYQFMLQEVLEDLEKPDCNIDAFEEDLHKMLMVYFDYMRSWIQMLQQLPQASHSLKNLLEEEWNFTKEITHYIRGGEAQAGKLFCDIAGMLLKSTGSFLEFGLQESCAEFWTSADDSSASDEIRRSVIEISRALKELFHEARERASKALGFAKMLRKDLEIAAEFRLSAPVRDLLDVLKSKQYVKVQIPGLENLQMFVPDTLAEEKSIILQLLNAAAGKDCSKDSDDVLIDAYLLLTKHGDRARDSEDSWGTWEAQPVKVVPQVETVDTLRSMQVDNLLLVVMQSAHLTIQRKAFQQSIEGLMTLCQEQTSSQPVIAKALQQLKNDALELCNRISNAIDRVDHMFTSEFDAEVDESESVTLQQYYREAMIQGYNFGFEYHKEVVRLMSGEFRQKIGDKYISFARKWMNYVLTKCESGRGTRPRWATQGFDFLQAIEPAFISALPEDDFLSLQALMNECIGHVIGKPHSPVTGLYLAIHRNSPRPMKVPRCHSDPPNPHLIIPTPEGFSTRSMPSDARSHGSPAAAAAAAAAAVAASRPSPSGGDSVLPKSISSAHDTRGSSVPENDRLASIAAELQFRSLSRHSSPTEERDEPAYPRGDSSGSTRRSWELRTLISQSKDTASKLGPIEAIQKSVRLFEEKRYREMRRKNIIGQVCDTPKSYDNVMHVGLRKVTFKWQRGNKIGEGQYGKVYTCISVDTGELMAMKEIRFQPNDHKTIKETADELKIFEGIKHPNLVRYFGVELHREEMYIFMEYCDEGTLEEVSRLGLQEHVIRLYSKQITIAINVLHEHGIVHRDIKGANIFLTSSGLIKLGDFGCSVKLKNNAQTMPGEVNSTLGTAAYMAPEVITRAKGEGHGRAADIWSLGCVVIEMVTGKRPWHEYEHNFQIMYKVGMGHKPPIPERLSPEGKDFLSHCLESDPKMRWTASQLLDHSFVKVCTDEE
Phosphatidylinositol 4,5-bisphosphate 3-kinase catalytic subunit beta isoform, sequence (P42338 whole entry, looked up, the tested form may be a part, canonical isoform): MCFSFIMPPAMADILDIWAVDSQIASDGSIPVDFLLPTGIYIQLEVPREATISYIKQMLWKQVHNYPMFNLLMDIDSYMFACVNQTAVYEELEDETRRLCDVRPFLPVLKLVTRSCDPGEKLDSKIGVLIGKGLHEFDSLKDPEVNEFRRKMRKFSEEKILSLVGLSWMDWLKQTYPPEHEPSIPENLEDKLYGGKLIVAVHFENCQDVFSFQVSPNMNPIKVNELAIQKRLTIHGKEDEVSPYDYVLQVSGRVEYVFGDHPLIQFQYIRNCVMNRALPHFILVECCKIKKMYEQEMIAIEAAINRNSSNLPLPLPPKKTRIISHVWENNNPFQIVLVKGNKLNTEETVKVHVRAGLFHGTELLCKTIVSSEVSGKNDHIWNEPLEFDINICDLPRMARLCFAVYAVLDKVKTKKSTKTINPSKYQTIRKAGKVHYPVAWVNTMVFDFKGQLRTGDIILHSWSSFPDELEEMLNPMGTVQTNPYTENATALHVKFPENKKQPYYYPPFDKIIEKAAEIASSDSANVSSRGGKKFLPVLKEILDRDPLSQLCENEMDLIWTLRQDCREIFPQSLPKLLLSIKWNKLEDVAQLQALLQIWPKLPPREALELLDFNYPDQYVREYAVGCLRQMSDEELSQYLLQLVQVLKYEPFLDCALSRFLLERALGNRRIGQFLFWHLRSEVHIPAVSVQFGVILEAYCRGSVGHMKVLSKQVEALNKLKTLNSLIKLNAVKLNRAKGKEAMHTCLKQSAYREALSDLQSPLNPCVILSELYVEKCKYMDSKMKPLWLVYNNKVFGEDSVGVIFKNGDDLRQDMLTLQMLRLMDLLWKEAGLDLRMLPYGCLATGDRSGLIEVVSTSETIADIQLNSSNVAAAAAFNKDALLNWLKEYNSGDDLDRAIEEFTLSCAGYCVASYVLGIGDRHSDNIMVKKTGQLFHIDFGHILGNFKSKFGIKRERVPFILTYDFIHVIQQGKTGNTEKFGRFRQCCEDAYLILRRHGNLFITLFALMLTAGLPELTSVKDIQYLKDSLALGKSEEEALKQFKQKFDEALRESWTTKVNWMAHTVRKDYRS
Serine/threonine-protein kinase TNNI3K (Homo sapiens), sequence (Q59H18 whole entry, the tested form may be a part): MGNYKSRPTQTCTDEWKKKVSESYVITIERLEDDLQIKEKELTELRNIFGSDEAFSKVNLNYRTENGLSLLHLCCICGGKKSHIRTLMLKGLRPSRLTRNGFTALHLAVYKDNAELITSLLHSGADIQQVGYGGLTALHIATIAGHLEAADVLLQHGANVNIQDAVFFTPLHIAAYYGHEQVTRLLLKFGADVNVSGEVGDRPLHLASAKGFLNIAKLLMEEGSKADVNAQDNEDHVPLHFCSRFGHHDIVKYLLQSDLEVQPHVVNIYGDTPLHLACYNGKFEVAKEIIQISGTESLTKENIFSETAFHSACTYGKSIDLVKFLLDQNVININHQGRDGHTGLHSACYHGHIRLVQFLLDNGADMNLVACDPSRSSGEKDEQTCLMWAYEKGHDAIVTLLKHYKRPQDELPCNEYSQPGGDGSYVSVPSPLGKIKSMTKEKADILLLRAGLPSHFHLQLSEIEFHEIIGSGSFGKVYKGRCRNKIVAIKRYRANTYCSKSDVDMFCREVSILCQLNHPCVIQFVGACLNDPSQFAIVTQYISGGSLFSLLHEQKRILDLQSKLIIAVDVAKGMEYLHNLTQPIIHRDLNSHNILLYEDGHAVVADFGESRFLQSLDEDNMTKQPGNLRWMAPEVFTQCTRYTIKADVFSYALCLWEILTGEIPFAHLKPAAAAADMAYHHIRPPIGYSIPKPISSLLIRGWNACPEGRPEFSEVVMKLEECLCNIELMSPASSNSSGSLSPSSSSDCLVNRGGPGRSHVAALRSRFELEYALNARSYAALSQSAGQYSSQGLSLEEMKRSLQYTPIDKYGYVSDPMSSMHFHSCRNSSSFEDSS

Turning to `COc1ncc(-c2ccc3nccc(/C(C)=C/C(=O)N4CCN(C)CC4)c3c2)cc1NS(=O)(=O)c1ccc(F)cc1F`, the Activity came out at 35% in data set [1]; 0% in [2]; 61% in data set [3]; 0.1% in data set [4]; 100% in data set [6]; 0% in data set [7]. Moreover, the Activity is 100% in data set [8]; 87% in data set [9]; 73% in data set [10]; 78% in data set [11]; 69% in data set [12]; 0% in data set [13]. Besides, the Activity in data set [15] stood at 0%; in [16], 45%; in [17], 92%; in [18], 9.4%. In addition, the inhibition entry (in data set [5]; with U87) was “Active” throughout. In addition, in the data set on PC-3, the GI50 worked out at 360 nM. The same compound returned an AUC(0-t) in [14] of 1340 ng·h/mL. The compound also came in with an IC50 in [19] of 1.3 nM.

As a reminder, the GI50 is the concentration at which growth is held to half of that of the control. A word on the AUC(0-t): it is exposure summed from dosing to a finite time, without extrapolation to infinity. A word on the IC50: it is the concentration at which inhibition is half-maximal.

These data come from ChEMBL document CHEMBL4732196, “Structural optimization towards promising β-methyl-4-acrylamido quinoline derivatives as PI3K/mTOR dual inhibitors for anti-cancer therapy: The in vitro and in vivo biological evaluation” (Eur J Med Chem, 2021).
